Rows were chosen to be rich in hits. Some 2.3% of all compounds tested hit in one or more screens of this group.
NR2E3 ag-1: activates human photoreceptor nuclear receptor NR2E3; Q9Y5X4; GST-NR2E3/biotin-RetCOR TR-FRET, 1536-well; inhibition of corepressor binding, % at 4.78 µM; 320,000 compounds, 0.12% hits;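 active = percent inhibition above the cutoff of mean plus 3 SD of all tested compounds, set per screening campaign, cut at about 20% in these data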
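System: GST-tagged NR2E3 plus biotinylated RetCOR corepressor; Amount: 1.35 nM GST-tagged NR2E3 final; Dosing: single nominal compound dose of 4.8 µM; Schedule: 5 h incubation at 4 °C; Technique: TR-FRET with europium anti-GST and streptavidin-D2, 340 nm excitation; Controls: biotin wells as high control, 0.6% DMSO wells as low control.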
CHT inh: inhibitors of human choline transporter CHT; Q9GZV3; CHT-expressing cells, membrane potential dye, choline response; hits give low values; B-score at 10 µM; 310,000 compounds, 0.86% hits; AID 488975;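 active = B-score over 3 SD under the library average, and starting fluorescence ratio not unusually high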;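 note: choline stimulus applied at its EC90 after an EC20 pre-addition; B-score computed on integrated fluorescence ratio after choline addition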
Target sequence (Q9GZV3 whole entry, looked up): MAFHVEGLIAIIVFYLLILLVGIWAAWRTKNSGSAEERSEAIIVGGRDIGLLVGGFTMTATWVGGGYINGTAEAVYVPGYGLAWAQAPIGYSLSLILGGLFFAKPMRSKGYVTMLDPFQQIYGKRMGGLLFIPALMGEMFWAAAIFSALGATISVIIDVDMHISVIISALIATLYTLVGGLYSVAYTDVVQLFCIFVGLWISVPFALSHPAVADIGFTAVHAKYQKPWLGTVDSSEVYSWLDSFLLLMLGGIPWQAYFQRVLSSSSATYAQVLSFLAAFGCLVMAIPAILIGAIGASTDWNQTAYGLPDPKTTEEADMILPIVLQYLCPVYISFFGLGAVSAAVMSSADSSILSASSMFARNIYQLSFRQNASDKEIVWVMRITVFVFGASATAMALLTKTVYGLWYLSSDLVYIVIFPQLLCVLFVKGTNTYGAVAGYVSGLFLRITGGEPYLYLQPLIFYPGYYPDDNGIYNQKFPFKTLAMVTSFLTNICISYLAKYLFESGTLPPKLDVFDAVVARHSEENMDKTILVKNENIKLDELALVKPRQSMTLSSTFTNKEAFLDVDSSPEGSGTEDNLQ
NR2F2 inh: inhibitors of human COUP-TFII (NR2F2). P24468. HEK293T NGFI-A luciferase reporter, luminescence. inhibition, % at 8.6 µM. 370,000 compounds, 0.7% hits;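 active = inhibition above a per-plate cutoff, mean inhibition of test wells between control levels plus 3 SD, cut at about 38% in these data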;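 note: cells cotransfected with COUP-TFII expression vector driving the NGFI-A reporter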
GalR3 antag: antagonists of human GalR3. O60755. HEK293 GalR3-CNG cAMP membrane potential fluorescence; galR3 body fused to GalR1 C-terminus. inhibition, % at 3 µM. 360,000 compounds, 0.44% hits;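 active = inhibition above the screen-wide average plus 3 SD, cut at about 13% in these data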;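 note: forskolin and galanin both at EC90 stimulate the cells; cAMP rise reported by CNG channel membrane potential dye signal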
CHT PAM: allosterically activates the human high affinity choline transporter | CHT-expressing cells, membrane potential dye, choline EC20; hits give high values; LV-AA mutant CHT in HEK293 cells | AID 488977 | Q9GZV3 | 310,000 compounds, 0.49% hits | B-score at 10 µM;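 active = initial fluorescence not abnormally high and integrated response B-score, plate-corrected, over 3 SD above library mean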
NR2E3 ag-2: human photoreceptor-specific nuclear receptor agonism. CHO-S Gal4-NCOR/VP16-NR2E3 two-hybrid, luciferase. 360,000 compounds, 0.35% hits. inhibition of corepressor binding, % at 3.98 µM. AID 602229. Q9Y5X4;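 active = inhibition above the mean of all tested compounds plus 3 SD, cut at about 70% in these data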;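 note: higher means lower luciferase signal from less NR2E3 corepressor binding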
CHT block conf: human CHT inhibition, confirmatory screen | 2,400 compounds, 70% hits | CHT activity remaining % of control (hits give low values), % at 10 µM | shares compounds with CHT inh | CHT-expressing cells, choline membrane potential dye; LV-to-AA substituted CHT, HEK293 cells;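 active = choline transporter activity left, mean of duplicates at 10 µM, below buffer-only control mean minus 3 SD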;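 note: depolarization triggered by choline at its EC90 following an EC20 pre-addition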
HEK293 MPD ctr: CHT inhibitor counter-screen hit in parental HEK293 cells; shares compounds with CHT inh; membrane potential dye, choline response; active = decrease or increase beyond buffer ±3SD; membrane potential ratio readout (active if shifted either direction beyond buffer ±3SD; no single direction) at 10 µM; 2,400 compounds, 4% hits; AID 493222;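 note: parental cells lack the transporter so any hit is non-specific; ratio is peak minus trough fluorescence over baseline after EC90 choline challenge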
Large screens that a line does not name were inactive (follow-up assays come after a bar, where shown).

CCOc1ccccc1NC(=O)CSc1nc2ccccc2nc1N1CCCC1	CHT inh -5.5 (no result: GalR3 antag) | CHT block conf inactive | HEK293 MPD ctr inactive
Cc1ccc(S(=O)(=O)NC(=O)c2ccc(-c3ccc(C)c4ccccc34)o2)cc1	CHT inh -5 | CHT block conf inactive | HEK293 MPD ctr inactive
COc1ccc(C2C(C#N)=C(N)SC(N)=C2C#N)cc1OC	none
Cc1ccc(-n2c(C)cc(=O)cc2C)c(C)c1	CHT inh -5 | CHT block conf 34% | HEK293 MPD ctr inactive
COc1ccc(CCC(=O)N2c3ccccc3CC2C)cc1 (stereo not given)	CHT inh -5.4 | CHT block conf inactive | HEK293 MPD ctr inactive
CN(c1cccc(NC(=O)Nc2cccc(Cl)c2)c1)S(C)(=O)=O	CHT inh -6.7 | CHT block conf 51% | HEK293 MPD ctr inactive
O=C(OCC(=O)N1CCCc2ccccc21)c1ccc(Cl)nc1	none
Cc1cccc(Cn2cc(COC(=O)NCC(C)C)nn2)c1	none (no result: NR2E3 ag-1, CHT inh, GalR3 antag, CHT PAM, NR2E3 ag-2)
COc1ccc(C(=O)N(C)C2CCCc3ccccc32)cc1OC1CCN(C(C)C)CC1 (stereo not given)	CHT inh -9.97 | CHT block conf 14.5% | HEK293 MPD ctr inactive
CN(Cc1ccccc1F)C(=O)CCCNC(=O)c1ccc(Cl)cc1	CHT inh -5.78 | CHT block conf 54.7% | HEK293 MPD ctr inactive
O=C(OCn1ncc(Br)c(Br)c1=O)c1ccccc1Cl	none (no result: NR2F2 inh, GalR3 antag)
CN(Cc1ccccc1)c1ccc(C(CC(N)=O)NC(=O)c2ccc(Br)cc2)cc1[N+](=O)[O-] (stereo not given)	CHT inh -6.5 | CHT block conf 70% | HEK293 MPD ctr inactive
COc1ccc(-n2c(SCC(=O)NNC(=S)Nc3ccccc3)nc3ccccc3c2=O)cc1	none (no result: NR2E3 ag-1, CHT inh, GalR3 antag, CHT PAM, NR2E3 ag-2)
O=C(c1ccccc1C(F)(F)F)N1CCC(Oc2cccnc2)CC1	none (no result: NR2E3 ag-1, CHT inh, GalR3 antag, CHT PAM, NR2E3 ag-2)
CC(C)(C)S(=O)(=O)/C(C#N)=N/Nc1ccc(Cl)cc1	CHT inh -5.5 | CHT block conf 47% | HEK293 MPD ctr inactive
O=C(O)CC/C(=N\Nc1ccccc1[N+](=O)[O-])c1cccs1	CHT inh -5.7 (no result: NR2F2 inh, GalR3 antag) | CHT block conf 48% | HEK293 MPD ctr 2.9
C=CCN1[C@H](C#N)[C@@H](c2ccc(Br)cc2)[C@H]1CO	none (no result: NR2E3 ag-1, CHT inh, GalR3 antag, CHT PAM, NR2E3 ag-2)
COc1cc(-c2nnc(SC/C=C/c3ccccc3)n2N)cc(OC)c1OC	CHT inh -5.2 | CHT block conf 67% | HEK293 MPD ctr inactive
O=C(NCc1nc(-c2ccccc2)cs1)c1ccccc1	CHT inh -6.5 | CHT block conf 71% | HEK293 MPD ctr inactive
COc1ccc([C@H]2OC(=O)C[C@@H]2C(=O)N2CCN(c3ccccc3F)CC2)cc1OC	none (no result: NR2E3 ag-1, CHT inh, GalR3 antag, CHT PAM, NR2E3 ag-2)
COc1ccc2c(c1)-c1c(ssc1=S)C(C)(C)N2	CHT inh -5.2 | CHT block conf 57% | HEK293 MPD ctr inactive
COc1ccc(N2CCN(c3cc(C)nc4ccc(OC)cc34)CC2)cc1	none
Cc1ccc(C(=O)N/C(=C\c2cccs2)c2nc3ccccc3[nH]2)cc1	CHT inh -5.04 | CHT block conf 64.3% | HEK293 MPD ctr inactive
c1ccc2c(c1)nc1n2CCN1CCNC1CCCCC1	none
CCOc1ccc([C@@H]2CC=C(C(=O)O)[C@H](c3cccc(Cl)c3)N2S(=O)(=O)c2ccc(C)cc2)cc1	CHT inh -6.1 | CHT block conf 62% | HEK293 MPD ctr inactive
CCOC(=O)[C@]12CCCCC/C=C\1N(CCc1ccc(Cl)cc1)C(=O)[C@H]2CC(=O)NCc1ccc(OC)c(OC)c1	none (no result: NR2E3 ag-1, CHT inh, GalR3 antag, CHT PAM, NR2E3 ag-2)
Cc1cccc(NC(=O)Cn2nnc(-c3ccccc3F)n2)c1C	none (no result: NR2E3 ag-1, CHT inh, GalR3 antag, CHT PAM, NR2E3 ag-2)
CCCC(=O)OC12CCCN(C1)/C(=C/c1cccc(Cl)c1)C2 (stereo not given)	none (no result: NR2E3 ag-1, CHT inh, GalR3 antag, CHT PAM, NR2E3 ag-2)
COc1cc(/C=C2/C(=O)N(c3cccc(Br)c3)N=C2C)cc(OC)c1O	CHT inh -5.2 | CHT block conf 45% | HEK293 MPD ctr inactive
CN1CCN(C(=O)CCN2C(=O)S/C(=C/c3ccc(Cl)cc3)C2=O)CC1	CHT inh -6.5 | CHT block conf 50% | HEK293 MPD ctr inactive
C[C@H](O)[C@@H]1CN2CCc3ccc(N4CCOCC4)cc3[C@@H]2C[C@@H]1N(C)C(=S)NCCc1ccccc1	none (no result: NR2E3 ag-1, CHT inh, GalR3 antag, CHT PAM, NR2E3 ag-2)
Cc1ccccc1C(=O)NNC(=S)NC(=O)c1ccccc1	CHT inh -8.4 | CHT block conf 47% | HEK293 MPD ctr inactive
CC(C)CC(=O)Nc1ccccc1N1CCN(C(=O)c2ccccc2)CC1	CHT inh -5.1 | CHT block conf inactive | HEK293 MPD ctr inactive
Fc1cccc(CNC2CCC23CCC(c2ccccc2)CC3)c1 (stereo not given)	none (no result: NR2E3 ag-1, CHT inh, GalR3 antag, CHT PAM, NR2E3 ag-2)
CCC(Oc1ccccc1)C(=O)Nc1ccc(S(=O)(=O)NCC2CCCO2)cc1 (stereo not given)	CHT inh -8.7 | CHT block conf 40% | HEK293 MPD ctr inactive
Cc1nn(Cc2ccc(F)cc2)c(Cl)c1/C=N/NC(=O)c1ccccc1	none
CCOC(=O)CC1=C(C(=O)OCC)C(c2cccs2)C(C#N)=C(N)O1 (stereo not given)	CHT inh -5.3 | CHT block conf inactive | HEK293 MPD ctr inactive
O=C(Cc1ccc([N+](=O)[O-])cc1)N/N=C/c1cccnc1	none
COC(=O)c1ccc(Cn2ccc3ccc(-c4ccc5ccn(C(=O)c6ccccc6C)c5c4)cc32)cc1	none (no result: NR2E3 ag-1, CHT inh, GalR3 antag, CHT PAM, NR2E3 ag-2)
COc1ccc2c(c1)c(C(O)CN1CCC(Cc3ccccc3)CC1)c(C)n2C (stereo not given)	CHT inh -11 | CHT block conf 22% | HEK293 MPD ctr inactive
CN=c1scc(-c2ccccc2F)n1/N=C/c1ccc(O)c(O)c1O	none (no result: NR2E3 ag-1, CHT inh, CHT PAM)
O=C(COC(=O)c1ccc[n+]([O-])c1)Nc1cc([N+](=O)[O-])ccc1Cl	none (no result: NR2E3 ag-1, CHT inh, CHT PAM)
CCCCn1nc2cc(C(=O)NC3CCc4ccccc43)ccc2c1OCC (stereo not given)	CHT inh -5.5 | CHT block conf 34% | HEK293 MPD ctr inactive
Cc1ccc(-c2csc3ncnc(-n4cnc5ccccc54)c23)cc1	CHT inh -7.5 | CHT block conf 24% | HEK293 MPD ctr inactive
CC1=NN(c2cccc(Cl)c2)C(=O)C1	none | CHT block conf inactive | HEK293 MPD ctr inactive
COC(=O)[C@]12C[C@H](CC(=O)NCC3CCCCC3)C(=O)N(Cc3ccco3)C1=C[C@H](COCc1ccccc1)O[C@@H]2C	none (no result: NR2E3 ag-1, CHT inh, GalR3 antag, CHT PAM, NR2E3 ag-2)
CCC1(C)Cc2c(sc3nnn(CC(=O)Nc4ccccc4)c(=O)c23)CO1 (stereo not given)	none | CHT block conf 58% | HEK293 MPD ctr inactive
Cc1c(C)n(O)c2ccc3nonc3c12	CHT inh -6.8 | CHT block conf 6.2% | HEK293 MPD ctr inactive
C=CCNC(=O)/C(=C\c1ccc([N+](=O)[O-])cc1)NC(C)=O	CHT inh -7.59 | CHT block conf inactive | HEK293 MPD ctr inactive

High-throughput results (PubChem)
